One may read the Kd as a measure of binding affinity in units of concentration.

Where only a bound is given, the exact number is not on record here.

B1: GFP aptamer (parent)
chain: GCUUCUGGACUGCGAUGGGAGCACGAAACGUCGUGGCGCAAUUGGGUGGGGAAAGUCCUUAAAAGAGGGCCACCACAGAAGC

Variants of B1 are the subject of this series. Put plainly: HiTS-RAP. To be noted: with EGFP. The essentials:
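Aptamer DNA templates carrying a T7 promoter and ter site were sequenced on an Illumina GAIIx flowcell, then transcribed in situ by T7 RNA polymerase and halted by GST-Tus (30 minutes, 37°C). Clusters were imaged after 30-minute room-temperature equilibration with EGFP-mOrange at 0.04 nM to 625 nM in fivefold steps. Intensities were decay-corrected, normalised to sequencing intensity and averaged per sequence. Kd came from weighted Hill fits per lane, geometrically averaged over three lanes, with non-rising sequences set to 125 nM.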
With U31C C58U, the Kd worked out at 1.14 nM.
As for A28G G68A, the figure is 32.8 nM; as for A20G U31C, 35.3 nM.
With A28G C58U the figure was 1.28 nM.
With A27G U31C the figure was 4.55 nM.
On to G25A C32U, for which the Kd was 13.6 nM.
As to G25A A28G, the Kd worked out at 5.89 nM.
As for A26G C73U, the figure is 5.43 nM.
As for G25A A27G, the figure is 5.68 nM; as for A27G U43C, 4.45 nM; as for U31C A40G, 4.07 nM.
As for A23G U31C, the figure is 3.06 nM.
For the variant G33A A79G, the dissociation constant (Kd) came out at 11.9 nM.
With A26G A77G the figure was 3.88 nM; with A27G A28G, 4.44 nM.
With A28G C37U, the Kd is 7.93 nM.
As for C37U U43C, the figure is 12.8 nM.
With U34G the figure was 6.01 nM.
As for U34A, the figure is 30.6 nM; as for U34C, 24.2 nM.
Consider C24U A41G, for which the Kd turned out to be 11.7 nM.
With U31C the figure was 4.31 nM; with U31A, 4.16 nM; with U31G, 3.99 nM.
As for G25A U31C, the figure is 3.75 nM; as for C22U U43C, 2.31 nM; as for A27G A40G, 2.81 nM.
With G30A C74U the figure was 5.86 nM; with A23U, 11.2 nM; with A23C, 13.2 nM.
Turning to A23G, the Kd turned out to be 5.87 nM.
With A26G C70U the figure was 0.997 nM; with C22U C58U, 12.7 nM.
As for C29U U31C, the figure is 2.86 nM.
In the case of A26G, the Kd was 4.22 nM.
With A26U the figure was 4.33 nM; with A26C, 4.53 nM; with A20U, ≥ 125 nM.
Regarding C32G, the dissociation constant Kd amounted to 4.95 nM.
As for C32A, the figure is 3.24 nM.
With C32U the figure was 4.26 nM.
For U31C G68A, the Kd is 28.1 nM.
As for G33U, the figure is 35.1 nM.
Regarding G33C, the Kd is ≥ 125 nM.
With G33A the figure was 11.6 nM; with C24G, 13.2 nM.
C24A: the Kd came to 10.6 nM.
As for C24U, the figure is 4.82 nM; as for A27G U34C, 9.07 nM.
With C29U C74U the figure was 1.86 nM; with C24U A27G, 7.09 nM; with G30A C73U, 0.856 nM.
As for C24U G33A, the figure is 5.72 nM; as for G25A G33A, 11.9 nM.
G25A: the Kd was found to be 5 nM.
As for G25U, the figure is 3.87 nM; as for G25C, 7 nM; as for A20G G33A, 49 nM.
For the variant C32U G68A, the Kd is 60.2 nM.
As for C24U C37U, the figure is 6.91 nM.
As for G30A G68A, the figure is 31.8 nM.
As for A27U, the figure is 3.98 nM.
For A27G, the dissociation constant Kd amounted to 4.28 nM.
With A27C the figure was 4.47 nM; with C29U, 4.49 nM.
With C29G the figure was 4.09 nM; with C29A, 3.32 nM; with A28G G44A, 4.96 nM.
As for A20G A28G, the figure is 15.5 nM; as for A28G U47A, 3.89 nM.
For A28G U47C, the Kd turned out to be 1.08 nM.
As for A27G G30A, the figure is 2.45 nM; as for G30A A75G, 41.1 nM; as for C32U A79G, 5.26 nM.
As for C24U G68A, the figure is 54.1 nM; as for C32U C70U, 11.5 nM; as for G25A C58U, 2.17 nM.
As for A27G G46A, the figure is 12.7 nM; as for A28G, 4.55 nM; as for A28C, 6.92 nM.
As for A28U, the Kd is 4.46 nM.
With A23G U34C the figure was 1.23 nM; with A27G C71U, 17.8 nM.
With A26G A41G the figure was 2.97 nM.
With G38A the figure was 28 nM.
Regarding G38U, the Kd came to 14.5 nM.
As for G38C, the figure is 83.5 nM; as for G30C, 4.2 nM; as for G30A, 4.37 nM.
With G30U the figure was 3.95 nM; with A20G U60A, 7.33 nM.
As for A28G A77G, the figure is 2.55 nM; as for A27G G68A, 17.3 nM.
As for A27G A77G, the Kd came out at 4.47 nM.
With A20G A41G the figure was 19.6 nM; with G25A C74U, 4.63 nM; with A27G A75G, 5.08 nM.
For G33A C73U, the Kd came to 8.48 nM.
With C24U A28G the figure was 2.43 nM; with C32U U43C, 2.27 nM; with A27G A79G, 2.94 nM.
With A20G A79G the figure was 37.9 nM; with A23G C74U, 2.27 nM; with G30A G33A, 27.8 nM.
As for U31C A79G, the Kd was found to be 3.52 nM.
Take C37U A77G: the Kd was 2.53 nM.
Regarding A26G C32U, the Kd came to 5.01 nM.
As for U31C U43C, the figure is 1.5 nM; as for A27G G33A, 5.11 nM.
With U31C A75G the figure was 14 nM; with C39G, 9.2 nM; with C39U, 10.3 nM.
With C22U A27G the figure was 9.49 nM; with A28G G46A, 14.2 nM.
As to A26G U31C, the Kd amounted to 3.77 nM.
For the variant A20G A27G, the Kd came out at 4.69 nM.
With A23G A26G, the Kd amounted to 35.8 nM.
As for U31C G44A, the figure is 1.82 nM; as for C24U C58U, 2.39 nM; as for A28G U60C, 13.9 nM.
With U34C C58U the figure was 68.2 nM.
A20G A62G: the Kd worked out at 13.1 nM.
With A27G C74U, the dissociation constant Kd was 3.31 nM.
With U31C A41G the figure was 3.04 nM.
For the variant A20G G44A, the Kd was 13 nM.
With C37U C73U, the Kd stood at 24 nM.
As for U34C A77G, the figure is 18 nM; as for G35U, ≥ 125 nM.
With G35A the figure was ≥ 125 nM; with G35C, ≥ 125 nM.
As for A20G A26G, the figure is 7.96 nM; as for C22G, 29.1 nM; as for C22A, 13.8 nM.
Consider C22U, for which the Kd came to 9.58 nM.
Regarding A27G C37U, the Kd was 3.28 nM.
As for A20G G30A, the figure is 30.3 nM; as for G25A A26G, 6.06 nM; as for A28G U31C, 5.74 nM.
With A27G C58U the figure was 0.55 nM; with A27G C32U, 3.03 nM; with C37A, 5.05 nM.
As for C37U, the figure is 19.1 nM; as for C37G, 15.5 nM.
For A28G A79G, the Kd worked out at 3.44 nM.
With A23G A27G the figure was 5.79 nM; with A20G C58U, 11.5 nM; with A28G A41G, 2.01 nM.
With C22U A28G, the Kd came to 10.1 nM.
As for A20G G25A, the figure is 10.8 nM; as for A27G C73U, 10.5 nM; as for A28G U42C, 6.79 nM.
With U34C A41G the figure was 2.74 nM.
For G25A A77G, the Kd is 3.54 nM.
Take G21U: the Kd is 6 nM.
For the variant G21A, the Kd is ≥ 125 nM.
Turning to G21C, the Kd is 5.13 nM.
With C29U U34C the figure was 20.1 nM; with G25A U43C, 2.24 nM; with G36A, 63.3 nM.
With G36C the figure was ≥ 125 nM; with G36U, ≥ 125 nM; with A26G A27G, 2.12 nM.
As for C22U A41G, the figure is 21.2 nM; as for C32U C74U, 11.9 nM.
On to A27G C70U, for which the equilibrium dissociation constant (Kd) amounted to 17 nM.
For C22U G68A, the dissociation constant Kd is 18 nM.
Regarding U31C U42C, the dissociation constant (Kd) is 19.5 nM.

(Values after the RNAGym collection of RNA variant scans (doi:10.1038/nmeth.2970).)
